{"source": "ChEMBL document CHEMBL5653624", "about": "(Biochem Pharmacol, 2016)", "key": {"[1]": {"tested_on": "RAW264.7", "experiment": "Antiinflammatory activity in mouse RAW264.7 cells assessed as effect on LPS/IFNgamma-induced TNFalpha gene expression at 1 uM preincubated for 20 hrs followed by LPS/IFNgamma stimulation and measured after 4 hrs by RT-qPCR analysis", "format": "functional, cell-based", "details": "time 24.0 hrs", "method_in_brief": "(§1)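 RAW 264.7 macrophages in DMEM/10% FBS received 1 μM RGFP966 for 20 h, with LPS/IFNγ for the last 4 h. Washed with cold DPBS, total RNA isolated, integrity checked by 28S/18S. RT-qPCR by comparative Ct (2−ΔΔCt), fold change versus LPS/IFNγ control. Mean ± SD of 3–5 independent experiments.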"}, "[2]": {"target": "T1, Histone deacetylase 3 (Mus musculus) (UniProt O88895)", "T1 sequence (whole entry)": "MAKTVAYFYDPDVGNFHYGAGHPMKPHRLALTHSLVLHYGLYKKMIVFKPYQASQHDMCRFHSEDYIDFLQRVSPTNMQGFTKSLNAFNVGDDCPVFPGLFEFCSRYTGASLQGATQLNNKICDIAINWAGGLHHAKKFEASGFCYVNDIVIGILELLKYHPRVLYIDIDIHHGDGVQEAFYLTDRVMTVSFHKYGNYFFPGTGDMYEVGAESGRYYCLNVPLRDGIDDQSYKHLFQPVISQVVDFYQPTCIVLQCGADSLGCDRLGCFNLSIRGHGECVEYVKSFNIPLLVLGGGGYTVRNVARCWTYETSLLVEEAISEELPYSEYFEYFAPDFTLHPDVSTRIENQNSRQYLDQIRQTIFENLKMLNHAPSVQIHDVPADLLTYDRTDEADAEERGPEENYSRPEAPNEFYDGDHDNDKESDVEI", "experiment": "Inhibition of HDAC3 in mouse RAW264.7 cells assessed as effect on histone H4 peptide (GKGGKGLGKGGAKR) acetylation measured after 20 hrs by LC-MS/MS analysis", "format": "cell-based", "method_in_brief": "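Histones from RAW 264.7 (20 h treatment) run on 15% SDS-PAGE (7 μg), Coomassie-stained H3/H4 bands excised, destained, and chemically acetylated with acetic anhydride-d6 in 1 M ammonium bicarbonate; endogenous lysine acetylation ratio derived by mass spectrometry from deuterated versus non-deuterated acetyl mass difference.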"}, "[3]": {"tested_on": "HBE", "experiment": "Antiinflammatory activity in HBE cells assessed as effect on LPS/IFNgamma-induced iNOS gene expression at 2 uM […] by RT-qPCR analysis", "format": "functional, cell-based", "details": "Homo sapiens", "method_in_brief": "(§2)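 HBE cells (passage 73–103) or immortalized hASM cells (2–3 donors, passage 27–35), serum-starved. Then 2 μM RGFP966 for 20 h, with LPS/IFNγ for the last 4 h. Total RNA isolated; RT-qPCR by 2−ΔΔCt, fold change versus LPS/IFNγ control. Mean ± SD of 3–5 independent experiments.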"}, "[4]": {"tested_on": "HBE", "experiment": "Antiinflammatory activity in HBE cells assessed as up regulation of LPS/IFNgamma-induced IL-6 gene expression at 2 uM […] by RT-qPCR analysis", "format": "functional, cell-based", "details": "Homo sapiens", "method_in_brief": "as §2"}, "[5]": {"tested_on": "RAW264.7", "experiment": "Antiinflammatory activity in LPS/IFNgamma-stimulated mouse RAW264.7 cells assessed as reduction in HDAC1 expression preincubated for 20 hrs followed by LPS/IFNgamma stimulation and measured after 4 hrs by Western blot analysis", "format": "functional, cell-based", "details": "time 24.0 hrs", "method_in_brief": "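RAW 264.7 cells were LPS/IFNγ-stimulated after inhibitor exposure, then lysed in Hepes/Triton buffer containing DTT, butyrate and protease inhibitors, freeze-thawed and cleared. Immunoblot with milk blocking and overnight primary antibody at 4 °C. Densitometry normalized to β-actin, LPS/IFNγ control set at 100%. Mean ± SD of 4 independent experiments.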"}, "[6]": {"tested_on": "Lung", "experiment": "Antiinflammatory activity in C57bl/6 mouse precision-cut lung slices assessed as down regulation of LPS/IFNgamma-induced IL-12b gene expression at 1 to 10 uM preincubated for 20 hrs followed by LPS/IFNgamma stimulation and measured after 4 hrs by RT-qPCR analysis", "format": "functional, tissue-based", "details": "dose 1-10 µM, time 24.0 hrs", "method_in_brief": "(§3)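 PCLS, 250 μm thick, cut from agarose-filled lungs of male C57bl/6 mice (24–28 g, 8–10 weeks). Three slices per well at 37 °C, 5% CO2. Slices received RGFP966 at 1 and 10 μM final for 20 h, with 10 ng/ml LPS and 10 ng/ml IFNγ stimulation. RNA isolated; RT-qPCR fold change versus LPS/IFNγ control by 2−ΔΔCt. Mean ± SD, n = 3–5.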"}, "[7]": {"tested_on": "RAW264.7", "experiment": "Antiinflammatory activity in mouse RAW264.7 cells assessed as down regulation of LPS/IFNgamma-induced IL-1beta gene expression at 1 uM preincubated for 20 hrs followed by LPS/IFNgamma stimulation and measured after 4 hrs by RT-qPCR analysis", "format": "functional, cell-based", "details": "time 24.0 hrs", "method_in_brief": "as §1"}, "[8]": {"tested_on": "HASMC", "experiment": "Antiinflammatory activity in HASMC cells assessed as effect on LPS/IFNgamma-induced IL-12b gene expression at 2 uM […] and measured after 4 hrs by RT-qPCR analysis", "format": "functional, cell-based", "details": "Homo sapiens", "method_in_brief": "as §2"}, "[9]": {"experiment": "Toxicity in C57bl/6 mouse precision-cut lung slices assessed as effect on tissue viability up to 10 uM measured after 20 hrs by LDH release assay", "format": "tissue-based", "method_in_brief": "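PCLS (250 μm) from male C57bl/6 mice, agarose-filled lungs, washed four times, 3 slices/well at 37 °C 5% CO2; inhibitor at 1 and 10 μM for 20 h. LDH in medium measured on automatic analyzer, expressed relative to maximal release from 3 slices lysed with 1% Triton X-100 (30 min, 37 °C).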"}, "[10]": {"tested_on": "Lung", "experiment": "Antiinflammatory activity in C57bl/6 mouse precision-cut lung slices assessed as effect on LPS/IFNgamma-induced HDAC3 expression at 1 to 10 uM preincubated for 20 hrs followed by LPS/IFNgamma stimulation and measured after 4 hrs by Western blot analysis", "format": "functional, tissue-based", "details": "dose 1-10 µM, time 24.0 hrs"}, "[11]": {"tested_on": "RAW264.7", "experiment": "Antiinflammatory activity in mouse RAW264.7 cells assessed as effect on LPS/IFNgamma-induced IL-10 gene expression at 1 uM preincubated for 20 hrs followed by LPS/IFNgamma stimulation and measured after 4 hrs by RT-qPCR analysis", "format": "functional, cell-based", "details": "time 24.0 hrs", "method_in_brief": "as §1"}, "[12]": {"tested_on": "Lung", "experiment": "Antiinflammatory activity in C57bl/6 mouse precision-cut lung slices assessed as upregulation of LPS/IFNgamma-induced IL-10 gene expression at 1 to 10 uM preincubated for 20 hrs followed by LPS/IFNgamma stimulation and measured after 4 hrs by RT-qPCR analysis relative to control", "format": "functional", "details": "dose 1-10 µM; time 24 hrs", "method_in_brief": "as §3"}, "[13]": {"tested_on": "HBE", "experiment": "Antiinflammatory activity in HBE cells assessed as effect on LPS/IFNgamma-induced IL-12b gene expression at 2 uM […] by RT-qPCR analysis", "format": "functional, cell-based", "details": "Homo sapiens", "method_in_brief": "as §2"}, "[14]": {"tested_on": "RAW264.7", "experiment": "Antiinflammatory activity in mouse RAW264.7 cells assessed as down regulation of LPS/IFNgamma-induced IL-6 gene expression at 1 uM preincubated for 20 hrs followed by LPS/IFNgamma stimulation and measured after 4 hrs by RT-qPCR analysis", "format": "functional, cell-based", "details": "time 24.0 hrs", "method_in_brief": "as §1"}, "[15]": {"tested_on": "Lung", "experiment": "Antiinflammatory activity in C57bl/6 mouse precision-cut lung slices assessed as upregulation of LPS/IFNgamma-induced IkappaBalpha expression at 1 to 10 uM preincubated for 20 hrs followed by LPS/IFNgamma stimulation and measured after 4 hrs by Western blot analysis", "format": "functional, tissue-based", "details": "dose 1-10 µM, time 24.0 hrs"}}, "note": "Active and inactive are the calls of the source. The calls are words filed in the database; no cut-off is given here.", "data": [{"smiles": "Nc1cc(F)ccc1NC(=O)/C=C/c1cnn(C/C=C/c2ccccc2)c1", "values": [{"measurement": "Activity", "setting": "[1]", "result": "inactive"}, {"measurement": "inhibition", "setting": "[2]", "result": "inactive"}, {"measurement": "Activity", "setting": "[3]", "result": "inactive"}, {"measurement": "Activity", "setting": "[4]", "result": "Active"}, {"measurement": "Activity", "setting": "[5]", "result": "Active"}, {"measurement": "Activity", "setting": "[6]", "result": "Active"}, {"measurement": "Activity", "setting": "[7]", "result": "Active"}, {"measurement": "Activity", "setting": "[8]", "result": "inactive"}, {"measurement": "Activity", "setting": "[9]", "result": "Non-Toxic"}, {"measurement": "Activity", "setting": "[10]", "result": "inactive"}, {"measurement": "Activity", "setting": "[11]", "result": "inactive"}, {"measurement": "fold change (FC)", "setting": "[12]", "result": 2}, {"measurement": "Activity", "setting": "[13]", "result": "inactive"}, {"measurement": "Activity", "setting": "[14]", "result": "Active"}, {"measurement": "Activity", "setting": "[15]", "result": "Active"}]}]}
